Assay results from ChEMBL document CHEMBL1134785, “Synthesis and biological evaluation of prostaglandin-F alkylphosphinic acid derivatives as bone anabolic agents for the treatment of osteoporosis” (J Med Chem, 2001).

How the values were obtained:
[1] = target: T1, Prostaglandin E2 receptor EP1 subtype (Homo sapiens, UniProt P34995); assay: In vitro binding at EP1 human prostaglandin receptor using [3H]PGE-2 as radioligand
T1 sequence (P34995 whole entry): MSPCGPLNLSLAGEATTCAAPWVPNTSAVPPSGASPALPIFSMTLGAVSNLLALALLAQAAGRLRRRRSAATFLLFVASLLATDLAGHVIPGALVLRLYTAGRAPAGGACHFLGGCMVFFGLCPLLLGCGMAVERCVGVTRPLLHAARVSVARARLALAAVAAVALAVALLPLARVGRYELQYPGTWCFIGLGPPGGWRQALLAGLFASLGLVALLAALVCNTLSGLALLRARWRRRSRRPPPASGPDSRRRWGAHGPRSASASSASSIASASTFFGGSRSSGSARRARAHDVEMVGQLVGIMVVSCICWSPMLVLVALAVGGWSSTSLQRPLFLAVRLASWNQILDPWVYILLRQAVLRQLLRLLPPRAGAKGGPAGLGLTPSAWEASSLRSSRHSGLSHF
Summary of the method: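 hEP1 transiently expressed in COS-7 cells by the hFP transfection and membrane protocol, with membranes in TME buffer pH 6.0. Competition binding used 5 nM [3H]PGE2, 1 h at 23 °C, filtration and scintillation counting.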

Rattus norvegicus [2] = assay: Mineralizing surface/bone surface(%) measured Histomorphometrically after a dose of 1000 ug/kg in proximal tibial metaphysis; format: functional
Summary of the method: (§1)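 Ovariectomized six-month-old rats, 6-8 per group, were dosed subcutaneously once daily at 0.01–3.0 mg/kg for 60 days, starting 60 days after surgery. Vehicle was acetate-buffered saline, methylcellulose and polyoxyethylenesorbitan monooleate. Labels were xylenol orange 90 mg/kg pretreatment and calcein 10 mg/kg at 14 and 4 days before necropsy. Histomorphometry covered the proximal tibial metaphysis, 1–4 mm distal to the growth plate–metaphyseal junction. ANOVA/LSD versus vehicle.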

Rattus norvegicus [3] = assay: Bone Volume /Tissue Volume (%)measured Histomorphometrically after a dose of 3000 ug/kg in proximal tibial metaphysis; format: functional; details: at 3000 µg/kg
Rattus norvegicus [4] = assay: Bone formation rate/bone volume (%/year) bone measured histomorphometrically after a dose of 3000 ug/kg in proximal tibial metaphysis; format: functional; details: at 3000 µg/kg
Rattus norvegicus [5] = assay: Derived trabecular thickness (um) measured using micro Computed Tomography(CT) after a dose of 10 ug/kg in Vertebral Bone; format: functional, Trabecula
Summary of the method: (§2)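 Micro-CT of the fifth lumbar vertebra, measuring cancellous bone volume and architecture. Rats were 6 months old, OVX 60 days before treatment, then dosed daily for 60 days. Test-agent doses were 10–3000 µg/kg, given as a once-daily subcutaneous injection; 6 mg/kg/day was given to the positive-control group. Groups were compared with vehicle by ANOVA plus LSD test.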

Rattus norvegicus [6] = assay: Derived trabecular thickness (um) measured using micro Computed Tomography(CT) after a dose of 300 ug/kg in Vertebral Bone; format: functional, Trabecula; summary of the method: as §2
Rattus norvegicus [7] = assay: Endosteal eroded surface(%) measured Histomorphometrically after a dose of 10 ug/kg in tibial diaphysis; format: functional
Summary of the method: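 Tibial histomorphometry in 6-month-old rats, OVX 60 days before treatment, then daily injection for 60 days. Vehicle was acetate-buffered saline with methylcellulose and polyoxyethylenesorbitan monooleate. Rats received xylenol orange 90 mg/kg before treatment and calcein 10 mg/kg at 14 and 4 days pre-sacrifice. Rats were killed by cardiac puncture under ketamine/xylazine. Groups were compared with vehicle by ANOVA plus LSD test.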

Rattus norvegicus [8] = assay: Mineral apposition rate ([…])bone measured Histomorphometrically after a dose of 300 ug/kg in tibial diaphysis; format: functional
Summary of the method: (§3)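 Six-month-old rats, bilaterally ovariectomized, 6-8 per group, on natural chow. After 60 days they received once-daily subcutaneous dosing for 60 days at 0.01–3.0 mg/kg. Vehicle was acetate-buffered saline with methylcellulose and polyoxyethylenesorbitan monooleate. Labels were xylenol orange 90 mg/kg before treatment and calcein 10 mg/kg 14 and 4 days before sacrifice. Tibial histomorphometry was read under fluorescent light, with ANOVA/LSD versus vehicle.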

Rattus norvegicus [9] = assay: Mineral apposition rate ([…])bone measured Histomorphometrically after a dose of 3000 ug/kg in tibial diaphysis; format: functional; summary of the method: as §3
Rattus norvegicus [10] = assay: Endosteal mineralizing surface Histomorphometrically after a dose of 100 ug/kg in tibial diaphysis; format: functional; summary of the method: as §3
Rattus norvegicus [11] = assay: Endosteal mineralizing surface Histomorphometrically after a dose of 30 ug/kg in tibial diaphysis; format: functional; summary of the method: as §3
Rattus norvegicus [12] = assay: Marrow area (mm) measured Histomorphometrically after a dose of 100 ug/kg in tibial diaphysis; format: functional; summary of the method: as §3
Rattus norvegicus [13] = assay: Marrow area (mm) measured Histomorphometrically after a dose of 30 ug/kg in tibial diaphysis; format: functional; summary of the method: as §3
Rattus norvegicus [14] = assay: Periosteal mineralizing surface (%) measured Histomorphometrically after a dose of 30 ug/kg in tibial diaphysis; format: functional
Summary of the method: (§4)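 Rats on natural chow (1.46% Ca) were bilaterally ovariectomized at 6 months and left untreated for 60 days. They then received once-daily subcutaneous doses for 60 days, with vehicle of acetate-buffered saline, methylcellulose and polysorbate. Xylenol orange (90 mg/kg) was given before treatment and calcein (10 mg/kg) 14 and 4 days before sacrifice. Tibiae were analysed by fluorescent histomorphometry, 6-8 rats/group, ANOVA/LSD vs vehicle.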

Rattus norvegicus [15] = assay: Periosteal mineralizing surface (%) measured Histomorphometrically after a dose of 300 ug/kg in tibial diaphysis; format: functional; summary of the method: as §4
Rattus norvegicus [16] = assay: Trabecular no (mm)measured Histomorphometrically after a dose of 10 ug/kg in proximal tibial metaphysis; format: functional, Trabecula
Summary of the method: (§5)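 Six-month-old rats were ovariectomized, and 60 days later daily subcutaneous dosing began for 60 days, with vehicle of acetate-buffered saline, methylcellulose and polysorbate. Xylenol orange (90 mg/kg) labelled bone pre-treatment and calcein (10 mg/kg) 14 and 4 days pre-sacrifice. Histomorphometry covered the proximal tibial metaphysis 1-4 mm distal to the growth plate-metaphyseal junction. Groups were 6-8 rats, compared by ANOVA/LSD vs vehicle.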

Rattus norvegicus [17] = assay: Trabecular no (mm)measured Histomorphometrically after a dose of 300 ug/kg in proximal tibial metaphysis; format: functional, Trabecula; summary of the method: as §5
Rattus norvegicus [18] = assay: Derived trabecular thickness (um) measured using micro Computed Tomography(CT) after a dose of 100 ug/kg in Vertebral Bone; format: functional, Trabecula; summary of the method: as §2
Rattus norvegicus [19] = assay: Mineral apposition rate ([…])bone measured Histomorphometrically after a dose of 1000 ug/kg in proximal tibial metaphysis; format: functional; summary of the method: as §1

For `CP(=O)(O)CCC/C=C\C[C@@H]1[C@@H](/C=C/[C@@H](O)COc2ccccc2)[C@H](O)C[C@@H]1O`, the IC50 [1] was over 10 µM, the Activity (Rattus norvegicus [2]) was 22.04% and the Activity (Rattus norvegicus [3]) was 8.51%. The Activity (Rattus norvegicus [4]) was 247.55%, the Derived trabecular thickness (Rattus norvegicus [5]) was 73 µm and the Derived trabecular thickness (Rattus norvegicus [6]) was 79.5 µm. For the same compound, the Endosteal eroded surface (Rattus norvegicus [7]) was 11.83%, the Mineral apposition rate (Rattus norvegicus [8]) was 0.53 µm/day and the Mineral apposition rate (Rattus norvegicus [9]) was 1.03 µm/day. The Endosteal mineralizing surface (Rattus norvegicus [10]) was 22.28%, the Endosteal mineralizing surface (Rattus norvegicus [11]) was 28.72% and the Marrow area (Rattus norvegicus [12]) was 0.82 mm². The Marrow area (Rattus norvegicus [13]) was 0.87 mm², the Periosteal mineralizing surface (Rattus norvegicus [14]) was 26.23% and the Periosteal mineralizing surface (Rattus norvegicus [15]) was 9.56%. The Trabecular no. (Rattus norvegicus [16]) was 0.58 1/mm, the Trabecular no. (Rattus norvegicus [17]) was 1.27 1/mm and the Derived trabecular thickness (Rattus norvegicus [18]) was 78.7 µm. The Mineral apposition rate (Rattus norvegicus [19]) was 1.06 µm/day.
